# Reference: ChEMBL document CHEMBL4689842, “EUbOPEN Chemogenomics Library wave 1” (2021)
# System: HEK-293T
# Assay: Multiplex assay against HEK293T;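 as to Population Tubulin-Different-Phenotype (%): share of the cells with healthy nuclei that show this phenotype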
# Assay type: toxicity, cell-based
# Details: human
# How it was run: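 With compound added, live cells were imaged on a CQ1 microscope at 37°C and 5% CO2; staining with Hoechst33342, BioTracker Green Microtubule Cytoskeleton Dye, MitoTracker Red and Annexin V Alexa Fluor 680 had been done at seeding. The CellPathfinder machine-learning gating scheme split cells into Hoechst high-intensity objects or normal cells, normal cells into healthy, pyknosed or fragmented nuclei, and pyknosed cells into mitotic or apoptotic. The tubulin, mitochondrial-mass and membrane-permeability phenotypes are per cents of healthy-nucleus cells.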
# [1] = 12 h, 1 µM, compound concentration 1 uM, replicate 1
# [2] = 12 h, 1 µM, compound concentration 1 uM, replicate 2
# [3] = 12 h, 10 µM, compound concentration 10 uM, replicate 1
# [4] = 12 h, 10 µM, compound concentration 10 uM, replicate 2
# [5] = 24 h, 1 µM, compound concentration 1 uM, replicate 1
# [6] = 24 h, 1 µM, compound concentration 1 uM, replicate 2
# [7] = 24 h, 10 µM, compound concentration 10 uM, replicate 1
# [8] = 24 h, 10 µM, compound concentration 10 uM, replicate 2
# [9] = 48 h, 1 µM, compound concentration 1 uM, replicate 1
# [10] = 48 h, 1 µM, compound concentration 1 uM, replicate 2
# [11] = 48 h, 10 µM, compound concentration 10 uM, replicate 1
# [12] = 48 h, 10 µM, compound concentration 10 uM, replicate 2
compound,measurement,setting,value
COc1cc2ncn(-c3cc(OCc4ccccc4C(F)(F)F)c(C(N)=O)s3)c2cc1OC [GW843682X],Population Apoptotic (%),[1],62%
same,Population Fragmented Nuclei (%),[1],14%
same,Population Healthy Nuclei (%),[1],44%
same,Population Hoechst High Intensity Objects (%),[1],13%
same,Population Membrane Permeable-Phenotype (%),[1],5%
same,Population Mitochondria Different-Phenotype (%),[1],84%
same,Population Mitotic Cells (%),[1],37%
same,Population Normal (%),[1],86%
same,Population Pyknosed Nuclei (%),[1],40%
same,Population Tubulin-Different-Phenotype (%),[1],64%
same,Total Cell Count,[1],252
same,Population Apoptotic (%),[2],25%
same,Population Fragmented Nuclei (%),[2],4%
same,Population Healthy Nuclei (%),[2],38%
same,Population Hoechst High Intensity Objects (%),[2],2%
same,Population Membrane Permeable-Phenotype (%),[2],11%
same,Population Mitochondria Different-Phenotype (%),[2],34%
same,Population Mitotic Cells (%),[2],74%
same,Population Normal (%),[2],97%
same,Population Pyknosed Nuclei (%),[2],56%
same,Population Tubulin-Different-Phenotype (%),[2],47%
same,Total Cell Count,[2],208
same,Population Apoptotic (%),[3],57%
same,Population Fragmented Nuclei (%),[3],12%
same,Population Healthy Nuclei (%),[3],54%
same,Population Hoechst High Intensity Objects (%),[3],14%
same,Population Membrane Permeable-Phenotype (%),[3],9%
same,Population Mitochondria Different-Phenotype (%),[3],97%
same,Population Mitotic Cells (%),[3],42%
same,Population Normal (%),[3],85%
same,Population Pyknosed Nuclei (%),[3],33%
same,Population Tubulin-Different-Phenotype (%),[3],97%
same,Total Cell Count,[3],272
same,Population Apoptotic (%),[4],31%
same,Population Fragmented Nuclei (%),[4],11%
same,Population Healthy Nuclei (%),[4],50%
same,Population Hoechst High Intensity Objects (%),[4],4%
same,Population Membrane Permeable-Phenotype (%),[4],11%
same,Population Mitochondria Different-Phenotype (%),[4],88%
same,Population Mitotic Cells (%),[4],68%
same,Population Normal (%),[4],96%
same,Population Pyknosed Nuclei (%),[4],38%
same,Population Tubulin-Different-Phenotype (%),[4],99%
same,Total Cell Count,[4],250
same,Population Apoptotic (%),[5],56%
same,Population Fragmented Nuclei (%),[5],11%
same,Population Healthy Nuclei (%),[5],39%
same,Population Hoechst High Intensity Objects (%),[5],19%
same,Population Membrane Permeable-Phenotype (%),[5],7%
same,Population Mitochondria Different-Phenotype (%),[5],81%
same,Population Mitotic Cells (%),[5],43%
same,Population Normal (%),[5],80%
same,Population Pyknosed Nuclei (%),[5],49%
same,Population Tubulin-Different-Phenotype (%),[5],73%
same,Total Cell Count,[5],252
same,Population Apoptotic (%),[6],24%
same,Population Fragmented Nuclei (%),[6],5%
same,Population Healthy Nuclei (%),[6],41%
same,Population Hoechst High Intensity Objects (%),[6],4%
same,Population Membrane Permeable-Phenotype (%),[6],3%
same,Population Mitochondria Different-Phenotype (%),[6],43%
same,Population Mitotic Cells (%),[6],75%
same,Population Normal (%),[6],95%
same,Population Pyknosed Nuclei (%),[6],53%
same,Population Tubulin-Different-Phenotype (%),[6],65%
same,Total Cell Count,[6],205
same,Population Apoptotic (%),[7],71%
same,Population Fragmented Nuclei (%),[7],11%
same,Population Healthy Nuclei (%),[7],57%
same,Population Hoechst High Intensity Objects (%),[7],15%
same,Population Membrane Permeable-Phenotype (%),[7],6%
same,Population Mitochondria Different-Phenotype (%),[7],96%
same,Population Mitotic Cells (%),[7],28%
same,Population Normal (%),[7],84%
same,Population Pyknosed Nuclei (%),[7],31%
same,Population Tubulin-Different-Phenotype (%),[7],90%
same,Total Cell Count,[7],270
same,Population Apoptotic (%),[8],57%
same,Population Fragmented Nuclei (%),[8],14%
same,Population Healthy Nuclei (%),[8],53%
same,Population Hoechst High Intensity Objects (%),[8],3%
same,Population Membrane Permeable-Phenotype (%),[8],3%
same,Population Mitochondria Different-Phenotype (%),[8],95%
same,Population Mitotic Cells (%),[8],42%
same,Population Normal (%),[8],96%
same,Population Pyknosed Nuclei (%),[8],32%
same,Population Tubulin-Different-Phenotype (%),[8],96%
same,Total Cell Count,[8],264
same,Population Apoptotic (%),[9],53%
same,Population Fragmented Nuclei (%),[9],17%
same,Population Healthy Nuclei (%),[9],31%
same,Population Hoechst High Intensity Objects (%),[9],17%
same,Population Membrane Permeable-Phenotype (%),[9],3%
same,Population Mitochondria Different-Phenotype (%),[9],84%
same,Population Mitotic Cells (%),[9],46%
same,Population Normal (%),[9],82%
same,Population Pyknosed Nuclei (%),[9],50%
same,Population Tubulin-Different-Phenotype (%),[9],72%
same,Total Cell Count,[9],248
same,Population Apoptotic (%),[10],55%
same,Population Fragmented Nuclei (%),[10],7%
same,Population Healthy Nuclei (%),[10],63%
same,Population Hoechst High Intensity Objects (%),[10],2%
same,Population Membrane Permeable-Phenotype (%),[10],13%
same,Population Mitochondria Different-Phenotype (%),[10],36%
same,Population Mitotic Cells (%),[10],44%
same,Population Normal (%),[10],97%
same,Population Pyknosed Nuclei (%),[10],29%
same,Population Tubulin-Different-Phenotype (%),[10],67%
same,Total Cell Count,[10],220
same,Population Apoptotic (%),[11],72%
same,Population Fragmented Nuclei (%),[11],18%
same,Population Healthy Nuclei (%),[11],46%
same,Population Hoechst High Intensity Objects (%),[11],12%
same,Population Membrane Permeable-Phenotype (%),[11],3%
same,Population Mitochondria Different-Phenotype (%),[11],96%
same,Population Mitotic Cells (%),[11],27%
same,Population Normal (%),[11],87%
same,Population Pyknosed Nuclei (%),[11],34%
same,Population Tubulin-Different-Phenotype (%),[11],85%
same,Total Cell Count,[11],260
same,Population Apoptotic (%),[12],59%
same,Population Fragmented Nuclei (%),[12],7%
same,Population Healthy Nuclei (%),[12],42%
same,Population Hoechst High Intensity Objects (%),[12],4%
same,Population Membrane Permeable-Phenotype (%),[12],7%
same,Population Mitochondria Different-Phenotype (%),[12],92%
same,Population Mitotic Cells (%),[12],40%
same,Population Normal (%),[12],95%
same,Population Pyknosed Nuclei (%),[12],50%
same,Population Tubulin-Different-Phenotype (%),[12],92%
same,Total Cell Count,[12],247
